# The source made the active and inactive calls. The calls are words filed in the database; no cut-off is given here.
# Legend:
# [1] = Cytotoxicity against mouse HECa10 cells by MTT assay; assay type: cell-based
# Method in brief: (§1)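 Control lines used: NIH3T3 (ATCC) and HECa10 (lymph node-derived). Cells seeded at 2 × 10³ per well in RPMI 1640 with 10% FBS, 37 °C, 5% CO₂. Compounds added after 24 h in quadruplicate (10–2000 µM, eleven concentrations), then 24 or 48 h exposure. MTT for 3 h, formazan dissolved in acid–isopropanol, A570. Survival is percent of initial absorbance.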
# [2] = Cytotoxicity against mouse NIH/3T3 cells by MTT assay; assay type: cell-based; settings: nih3t3; method in brief: as §1
# [3] = test system: B16-F10; test: Cytotoxicity against mouse B16F10 cells at 250 uM after 48 hrs by MTT assay; assay type: functional, cell-based
# Method in brief: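 B16(F10) cells at 2 × 10³ per well in RPMI 1640 with 10% FBS, 37 °C, 5% CO₂. Compound added after 24 h in quadruplicate, with 250 µM among the tested concentrations, then incubated 48 h. MTT 0.5 mg/mL for 3 h, formazan dissolved in acid–isopropanol, read at 570 nm. Survival expressed as percent of initial absorbance.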
# [4] = test system: B16-F10; test: Cytotoxicity against mouse B16F10 cells after 24 hrs by MTT assay; assay type: functional, cell-based
# Method in brief: (§2)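 B16(F10) murine melanoma cells seeded at 2 × 10³ per well in RPMI 1640 with 10% FBS, 37 °C, 5% CO₂. After 24 h, compounds added in quadruplicate at eleven concentrations (10–2000 µM), then incubated a further 24 or 48 h. MTT (0.5 mg/mL in PBS) for 3 h at 37 °C, formazan dissolved in acid–isopropanol, A570. Survival = absorbance at time t / initial absorbance × 100%.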
# [5] = test system: B16-F10; test: Cytotoxicity against mouse B16F10 cells after 48 hrs by MTT assay; assay type: functional, cell-based; method in brief: as §2
Compound,Activity [1],Activity [2],Activity [3],Activity [4],Activity [5]
C[C@@](Cc1ccc(O)c(O)c1)(NN)C(=O)O.O [CARBIDOPA],Toxic,Toxic,Active,–,–
CC(Cc1ccc(O)c(O)c1)C(=O)O (stereo unspecified),Toxic,Toxic,–,Dose-dependent effect,Dose-dependent effect
Cc1cc2cc(O)c(O)cc2nn1,Toxic,Toxic,–,inactive,Active

# — ChEMBL document CHEMBL1136960, “Oxidation of carbidopa by tyrosinase and its effect on murine melanoma” (Bioorg Med Chem Lett, 2009)
